Measured values as given in ChEMBL document CHEMBL3864143, “Design, synthesis and biological evaluation of novel non-covalent piperidine-containing peptidyl proteasome inhibitors” (Bioorg Med Chem, 2016).
Active and inactive are the calls of the source. No cut-off for these calls is given here.

Key:
[1] = target: T1, Proteasome Macropain subunit MB1 (Homo sapiens, UniProt P28074); assay: Inhibition of chymotrypsin-like activity of human 20S proteasome preincubated for 15 mins followed by addition of Suc-Leu-Leu-Val-Tyr-AMC as substrate by fluorescence analysis
T1 sequence (P28074 whole entry): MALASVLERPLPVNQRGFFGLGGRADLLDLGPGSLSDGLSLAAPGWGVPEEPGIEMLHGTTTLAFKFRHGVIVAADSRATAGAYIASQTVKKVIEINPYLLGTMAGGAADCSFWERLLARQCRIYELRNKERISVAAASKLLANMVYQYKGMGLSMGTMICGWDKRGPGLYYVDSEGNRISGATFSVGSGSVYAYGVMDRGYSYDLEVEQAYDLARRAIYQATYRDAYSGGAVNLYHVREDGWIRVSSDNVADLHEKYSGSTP
In short: (§1)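 Purified human proteasome (25 µg/mL working stock) in 100 mM Tris-HCl pH 8.0 preincubated 15 min with compound. Suc-LLVY-AMC added (50 µM as listed), AMC release followed by fluorescence increase at ex 355/em 460 nm. IC50 by sigmoidal variable-slope fit, mean of three independent determinations.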

[2] = Antiproliferative activity against human RPMI8226 cells measured after 72 hrs by MTS assay; type: functional, cell-based; conditions: RPMI-8226, 72 h
In short: (§2)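 MM-1S seeded at 2×10^4/well and RPMI 8226 at 0.5×10^4/well, exposed to compounds for 72 h. MTS then added at 0.5 mg/mL final for 2–4 h, absorbance read at 490 nm with 690 nm background subtraction. Growth inhibition = (A_control − A_sample)/A_control; IC50 from nonlinear sigmoidal variable-slope dose-response fit.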

[3] = Antiproliferative activity against human MM1S cells measured after 72 hrs by MTS assay; type: functional, cell-based; conditions: MM1.S; in short: as §2
[4] = target: T2, Proteasome subunit beta type-5 (Mus musculus) (UniProt O55234); assay: Inhibition of chymotrypsin-like activity of 20S proteasome in mouse blood at 0.5 to 12.5 uM preincubated for 40 mins followed by addition of Suc-Leu-Leu-Val-Tyr-AMC as substrate relative to control; type: tissue-based
T2 sequence (whole entry): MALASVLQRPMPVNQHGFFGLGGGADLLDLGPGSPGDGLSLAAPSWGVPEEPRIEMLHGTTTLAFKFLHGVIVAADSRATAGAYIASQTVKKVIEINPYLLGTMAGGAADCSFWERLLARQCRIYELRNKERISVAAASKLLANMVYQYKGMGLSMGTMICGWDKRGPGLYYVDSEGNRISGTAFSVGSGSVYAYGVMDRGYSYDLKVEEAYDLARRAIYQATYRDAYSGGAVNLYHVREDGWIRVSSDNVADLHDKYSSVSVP
In short: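 Whole blood from normal mice incubated 40 min with compound (compound:serum 1:50 by volume), centrifuged, cells lysed in 5 mM EDTA pH 8.0 at 4°C for 60 min. Lysate protein (Bradford, 100 µg) assayed in 20 mM HEPES pH 8.0, 0.5 mM EDTA, 0.05% SDS, 1% DMSO with 50 µM Suc-LLVY-AMC; fluorescence at ex 355/em 460 nm.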

[5] = Half life in mouse plasma at 2 uM by LC-MS/MS analysis; type: ADME, cell-free
In short: (§3)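 Sodium-heparin mouse plasma or blood, pre-warmed to 37°C, spiked to 2 µM final from a 0.02 mM dosing solution in 0.05 M sodium phosphate with 0.5% BSA; duplicates held at 37°C. Time points quenched with acetonitrile, supernatant diluted 1:1 in water for LC-MS/MS. Percent remaining from analyte/internal-standard peak-area ratio versus time 0; T1/2 from single-phase exponential decay fit.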

[6] = Half life in mouse blood at 2 uM by LC-MS/MS analysis; type: ADME, tissue-based; in short: as §3
[7] = target: T1, Proteasome Macropain subunit MB1; assay: Inhibition of chymotrypsin-like activity of 20S proteasome (unknown origin) using succinyl-leu-leu-val-tyr-7-amino-4-methyl coumarin as substrate after 15 mins by fluorescent spectroscopic method; in short: as §1

| SMILES | IC50 [1] [µM] | inhibition [4] | half-life at 2 µM [5] [h] | half-life at 2 µM [6] [h] | IC50 [7] [µM] | IC50 [2] [µM] | IC50 [3] [µM] |
| --- | --- | --- | --- | --- | --- | --- | --- |
| CC(C)C[C@H](NC(=O)N1CCC(NC(=O)c2cnccn2)CC1)C(=O)N[C@@H](CCc1ccccc1)C(=O)NCc1ccccc1Cl | 0.0457 |  |  |  |  |  |  |
| O=C(Nc1cnccn1)C1CCN(C(=O)N[C@@H](Cc2ccccc2)C(=O)N[C@@H](CCc2ccccc2)C(=O)NCc2ccccc2Cl)CC1 | 0.153 |  |  |  |  |  |  |
| O=C(Nc1ccc(F)cc1)C1CCN(C(=O)N[C@@H](CCc2ccccc2)C(=O)N[C@@H](CCc2ccccc2)C(=O)NCc2ccccc2Cl)CC1 | 0.0169 |  |  |  |  | 0.0943 | 0.107 |
| CC(C)C[C@H](NC(=O)[C@H](CCc1ccccc1)NC(=O)CN1CCOCC1)C(=O)N[C@@H](Cc1ccccc1)C(=O)N[C@@H](CC(C)C)C(=O)[C@@]1(C)CO1 [CARFILZOMIB] |  | Active |  |  |  | 0.0132 | 0.0015 |
| O=C(NC1CCN(C(=O)N[C@@H](Cc2ccccc2)C(=O)N[C@@H](CCc2ccccc2)C(=O)NCc2ccccc2Cl)CC1)c1cnccn1 | 0.344 |  |  |  |  |  |  |
| C[C@H](NC(=O)N1CCC(NC(=O)c2cnccn2)CC1)C(=O)N[C@@H](CCc1ccccc1)C(=O)NCc1ccccc1Cl | 0.67 |  |  |  |  |  |  |
| O=C(NC1CCN(C(=O)N[C@@H](CCc2ccccc2)C(=O)N[C@@H](CCc2ccccc2)C(=O)NCc2ccccc2Cl)CC1)c1cnccn1 | 0.0237 |  |  |  |  |  |  |
| CC(C)C[C@H](NC(=O)N1CCC(C(=O)Nc2cnccn2)CC1)C(=O)N[C@@H](CCc1ccccc1)C(=O)NCc1ccccc1Cl | 0.0166 |  |  |  |  | 0.371 | 0.261 |
| C[C@H](NC(=O)N1CCC(C(=O)Nc2cnccn2)CC1)C(=O)N[C@@H](CCc1ccccc1)C(=O)NCc1ccccc1Cl | 0.601 |  |  |  |  |  |  |
| COc1ccc(NC(=O)C2CCN(C(=O)N[C@@H](CCc3ccccc3)C(=O)N[C@@H](CCc3ccccc3)C(=O)NCc3ccccc3Cl)CC2)cc1 | 0.0157 |  |  |  |  | 0.0846 | 0.0929 |
| COc1ccc2c(c1)C(CC(=O)N[C@@H](CC(C)C)C(=O)N[C@H](CC(C)C)C(=O)NCc1c(F)cccc1F)CC2=O (stereo not given in full) |  |  |  |  | 0.14 |  |  |

Further molecules by falling IC50 [1], results first:

| IC50 [1] [µM] | inhibition [4] | half-life at 2 µM [5] [h] | half-life at 2 µM [6] [h] | IC50 [7] [µM] | SMILES | IC50 [2] [µM] | IC50 [3] [µM] |
| --- | --- | --- | --- | --- | --- | --- | --- |
| 0.0147 |  |  |  |  | O=C(Nc1cnccn1)C1CCN(C(=O)N[C@@H](CCc2ccccc2)C(=O)N[C@@H](CCc2ccccc2)C(=O)NCc2ccccc2Cl)CC1 | 0.196 | 0.135 |
| 0.0043 | > 60% |  |  |  | O=C(Nc1nccs1)C1CCN(C(=O)N[C@@H](CCc2ccccc2)C(=O)N[C@@H](CCc2ccccc2)C(=O)NCc2ccccc2Cl)CC1 | 0.0295 | 0.0325 |
| 0.003 | > 60% |  |  |  | O=C(Nc1ccccc1)C1CCN(C(=O)N[C@@H](CCc2ccccc2)C(=O)N[C@@H](CCc2ccccc2)C(=O)NCc2ccccc2Cl)CC1 | 0.0185 | 0.0202 |
| 0.0024 | > 60% |  |  |  | O=C(Nc1ccccn1)C1CCN(C(=O)N[C@@H](CCc2ccccc2)C(=O)N[C@@H](CCc2ccccc2)C(=O)NCc2ccccc2Cl)CC1 | 0.0247 | 0.0222 |
| 0.0014 | > 60% | 7.25 | 2.98 |  | O=C(Nc1cccnc1)C1CCN(C(=O)N[C@@H](CCc2ccccc2)C(=O)N[C@@H](CCc2ccccc2)C(=O)NCc2ccccc2Cl)CC1 | 0.0139 | 0.0095 |
